Experimental data: ChEMBL document CHEMBL1156623, “Novel 1,4-benzothiazine derivatives as large conductance Ca2+-activated potassium channel openers” (J Med Chem, 2008)
Calls of active or inactive are those of the source. The rule behind the calls is not given here.

Columns and labels:
[1] = target: Calcium-activated potassium channel subunit alpha-1 (Rattus norvegicus) (UniProt Q62976); test: Activation of large-conductance calcium-activated potassium channel-mediated vasorelaxation in endothelium-denuded normotensive Wistar rat thoracic aorta assessed as potassium chloride-induced contractile tension relative to NS-1619; assay type: tissue-based
[2] = target: Calcium-activated potassium channel subunit alpha-1 (Rattus norvegicus, UniProt Q62976); test: (§1) Activation of large-conductance calcium-activated potassium channel-mediated vasorelaxation in endothelium-denuded normotensive Wistar rat thoracic aorta assessed as potassium chloride-induced contractile tension
Procedure, shortened: (§2)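 Male Wistar rats (250-350 g); thoracic aortic rings, endothelium removed (confirmed by ACh 10 µM lack of relaxation), in Tyrode at 37 °C gassed 95% O2/5% CO2, isometric tension, 60 min equilibration. After stable KCl 20 mM contraction, 3-fold increasing cumulative concentrations added, up to 10 µM. Efficacy as % of KCl tone; pIC50 from half-reduction; mean ± SE of 5-10 experiments.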

[3] = target: Calcium-activated potassium channel subunit alpha-1 (Rattus norvegicus) (UniProt Q62976); test: as §1; design: scale not given: the % may be the effect or the level left; procedure, shortened: as §2
[4] = target: Calcium-activated potassium channel subunit alpha-1 (Rattus norvegicus) (UniProt Q62976); test: Activation of large-conductance calcium-activated potassium channel-mediated vasorelaxation in endothelium-denuded normotensive Wistar rat thoracic aorta assessed as potassium chloride-induced contraction in presence of iberiotoxin
Procedure, shortened: (§3)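 Male Wistar rats (250-350 g); endothelium-denuded thoracic aortic rings in Tyrode at 37 °C, gassed 95% O2/5% CO2, isometric tension. Denudation checked with ACh 10 µM on KCl 20 mM contraction. After KCl 20 mM contraction, IbTX 100 nM or TEA 10 mM added, then cumulative 3-fold increasing compound concentrations, max 10 µM; DMSO stock diluted in water. Efficacy as % of KCl tone; pIC50; mean ± SE, 5-10 experiments.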

[5] = target: Calcium-activated potassium channel subunit alpha-1 (Rattus norvegicus) (UniProt Q62976); test: Activation of large-conductance calcium-activated potassium channel-mediated vasorelaxation in endothelium-denuded normotensive Wistar rat thoracic aorta assessed as potassium chloride-induced contraction in presence of tetraethylammonium chloride; assay type: tissue-based; procedure, shortened: as §3

Chain of Calcium-activated potassium channel subunit alpha-1 (Q62976 whole entry): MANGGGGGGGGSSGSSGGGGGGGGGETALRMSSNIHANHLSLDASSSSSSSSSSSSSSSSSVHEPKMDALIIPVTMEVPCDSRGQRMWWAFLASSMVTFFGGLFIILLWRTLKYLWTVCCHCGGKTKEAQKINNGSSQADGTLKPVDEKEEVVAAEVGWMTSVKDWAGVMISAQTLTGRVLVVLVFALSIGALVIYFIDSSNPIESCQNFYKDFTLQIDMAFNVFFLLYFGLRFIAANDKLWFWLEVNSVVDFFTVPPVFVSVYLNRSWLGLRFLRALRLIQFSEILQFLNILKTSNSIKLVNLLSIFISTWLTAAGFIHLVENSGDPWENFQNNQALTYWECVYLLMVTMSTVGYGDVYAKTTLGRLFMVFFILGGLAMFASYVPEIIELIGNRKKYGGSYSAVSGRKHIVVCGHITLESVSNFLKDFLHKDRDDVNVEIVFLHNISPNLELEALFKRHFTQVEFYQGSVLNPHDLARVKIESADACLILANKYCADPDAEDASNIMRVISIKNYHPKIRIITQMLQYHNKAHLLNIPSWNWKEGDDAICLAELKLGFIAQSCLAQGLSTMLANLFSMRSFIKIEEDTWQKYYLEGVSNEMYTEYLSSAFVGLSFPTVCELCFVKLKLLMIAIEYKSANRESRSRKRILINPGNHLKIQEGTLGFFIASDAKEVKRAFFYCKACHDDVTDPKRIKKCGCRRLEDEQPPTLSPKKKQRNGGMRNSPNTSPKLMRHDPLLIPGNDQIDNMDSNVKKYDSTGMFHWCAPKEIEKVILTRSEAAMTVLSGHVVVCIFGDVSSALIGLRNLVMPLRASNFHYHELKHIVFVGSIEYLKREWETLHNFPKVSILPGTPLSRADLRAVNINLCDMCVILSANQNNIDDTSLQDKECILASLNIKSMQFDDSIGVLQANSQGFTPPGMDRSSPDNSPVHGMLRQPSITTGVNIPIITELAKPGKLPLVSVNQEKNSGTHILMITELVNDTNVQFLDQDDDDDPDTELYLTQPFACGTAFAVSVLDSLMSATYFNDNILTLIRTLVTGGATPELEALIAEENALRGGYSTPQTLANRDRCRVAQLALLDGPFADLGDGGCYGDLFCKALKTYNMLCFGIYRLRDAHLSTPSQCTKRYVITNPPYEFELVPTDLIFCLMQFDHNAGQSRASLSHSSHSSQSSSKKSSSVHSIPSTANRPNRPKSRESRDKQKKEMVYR
Chain of Calcium-activated potassium channel subunit alpha-1 (Rattus norvegicus) (Q62976 whole entry): as above

Emax [1] | IC50 [2] | Activity [3] | Compound | Activity [4] | Activity [5]
70% | 6.31 µM |  | COc1ccc(Br)cc1[C@@H](O)[C@H]1Sc2ccc(C(F)(F)F)cc2NC1=O (relative stereo) |  | 
44% |  | < 50% | O=C1Nc2cc(C(F)(F)F)ccc2SC1c1cc(Br)ccc1O (centres undefined) |  | 
 | 5.01 µM |  | O=c1[nH]c2cc(C(F)(F)F)ccc2n1-c1cc(C(F)(F)F)ccc1O |  | 
42% |  | < 50% | O=C1Nc2ccccc2SC1c1ccccc1 (centres undefined) |  | 
100% | 22.4 µM |  | COc1ccccc1C1CNc2cc(C(F)(F)F)ccc2S1 (centres undefined) |  | 
67% | 0.617 µM |  | COc1ccc(Br)cc1C1Sc2ccc(C(F)(F)F)cc2N(C)C1=O (centres undefined) |  | inactive
 |  | < 50% | O=C1Nc2cc(C(F)(F)F)ccc2SC1c1cc(Cl)ccc1O (centres undefined) |  | 
39% |  | < 50% | O=C1Nc2cc(C(F)(F)F)ccc2SC1c1ccccc1 (centres undefined) |  | 

The next lines start with the compound.

Compound | Emax [1] | IC50 [2] | Activity [3] | Activity [4] | Activity [5]
COc1ccc(Br)cc1C1C(=O)Nc2cc(C(F)(F)F)ccc2[S+]1[O-] (centres undefined) | 34% |  | < 50% |  | 
COc1ccc(Br)cc1C1Sc2ccc(C(F)(F)F)cc2NC1=O (centres undefined) | 77% | 0.0398 µM |  | inactive | inactive
COc1ccc(Br)cc1C1Sc2ccccc2NC1=O (centres undefined) | 100% | 15.8 µM |  |  | 
COc1ccc(Br)cc1C1Sc2ccc(C(F)(F)F)cc2NC1=S (centres undefined) | 26% |  | < 50% |  | 
COc1ccc(Br)cc1C1CNc2cc(C(F)(F)F)ccc2S1 (centres undefined) | < 25% |  | < 50% |  | 
COc1c(Br)cc(Br)cc1C1Sc2ccc(C(F)(F)F)cc2NC1=O (centres undefined) | 75% | 50.1 µM |  |  | 
